Like-named read-outs stand apart in the source and are kept apart here. Peptide text beside a SMILES is read from it.
Tests used:
[1] = target: MLL1 core complex (MLL1/WDR5/RbBP5/ASH2L) (Homo sapiens, UniProt P61964); experiment: In vitro H3K4 histone methyltransferase; type: biochemical; conditions: for inhibition of MLL1 HMT activity, result in words: up to 400 μM
[2] = target: WDR5 (Homo sapiens, UniProt P61964); experiment: Fluorescence-polarization; type: binding; conditions: for decrease in binding affinity to WDR5 (times) compared to ARA (Ac-ARA-NH2) / improvement in binding affinity to WDR5 (times more potent) compared to ARA (Ac-ARA-NH2): relative to ARA peptide; for weakening of binding to WDR5 (times) compared to Val and Abu at Ala1: relative to Val and Abu
[3] = system: Meis-1; experiment: qRT-PCR analysis of Meis-1 expression in MLL1-AF9 transduced bone marrow cells; type: cell-based; conditions: 50 μM, 96 h, MLL1-AF9 transduced murine cells
Method in brief: (§1)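 Murine bone marrow cells transduced with MLL1-AF9 were exposed for 96 h to test compound (25 or 50 μM), a control compound (50 μM) or mock, all at 0.2% final DMSO. Total RNA was extracted (Trizol plus column kit) and cDNA made by random priming. SYBR real-time PCR used gene-specific primers for HoxA9, Meis1 and GAPDH. Expression is relative to mock after normalizing to GAPDH or total input RNA; unpaired t test versus mock.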

[4] = system: K562 cells; experiment: Annexin V-propidium iodide apoptosis assay; type: cell-based; conditions: K562, up to 50 μM, 96 h
[5] = system: GAPDH; experiment: qRT-PCR analysis of GAPDH; type: cell-based; conditions: 96 h, MLL1-AF9 transduced murine cells
Method in brief: as §1

[6] = system: K562 cells; experiment: Cell growth, CellTiter-Glo Luminescent Cell Viability Assay; type: cell-based; conditions: 7 days
Method in brief: (§2)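 Cells grown in RPMI 1640 with 10% FBS and penicillin-streptomycin at 37 °C, 5% CO2. Seeded at 5 × 10^5 cells per well and exposed to test compound or 0.2% DMSO vehicle for 7 days. Medium was changed and compound resupplied every 2 days. CellTiter-Glo reagent added, 2 min shaking to lyse, 10 min at room temperature, then luminescence read.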

[7] = system: KOPN8 cells; experiment: as above; type: cell-based; conditions: 7 days
Method in brief: as §2

[8] = system: MV4;11 cells; experiment: as above; type: cell-based; conditions: 7 days
Method in brief: as §2

[9] = system: HoxA9; experiment: qRT-PCR analysis of HoxA9 expression in MLL1-AF9 transduced bone marrow cells; type: cell-based; conditions: 96 h, MLL1-AF9 transduced murine cells
Method in brief: as §1

[10] = system: MV4;11 cells; experiment: Annexin V-propidium iodide apoptosis assay; type: cell-based; conditions: MV4;11, 50 μM, 96 h

Structure (SMILES): CC(=O)N[C@@H](C)C(=O)N[C@@H](CCCNC(=N)N)C(=O)N[C@@H](C)C(N)=O [ARA, Ac-ARA-NH2] (Ac-Ala-Arg-Ala-NH2)
- IC50 [1]: 141 ± 52 µM

Structure (SMILES): CC(=O)NCC(=O)N[C@@H](CCCNC(=N)N)C(=O)N[C@@H](C)C(N)=O [Compound 1a] (Ac-Gly-Arg-Ala-NH2)
- inhibition of MLL1 HMT activity, result in words [1]: fail to inhibit the MLL1 HMT activity
- decrease in binding affinity to WDR5 (times) compared to ARA (Ac-ARA-NH2) [2]: > 100

Structure (SMILES): CC[C@H](NC(C)=O)C(=O)N[C@@H](CCCNC(=N)N)C(=O)N[C@@H](C)C(N)=O [Compound 1b]
- improvement in binding affinity to WDR5 (times more potent) compared to ARA (Ac-ARA-NH2) [2]: 2

Structure (SMILES): CC(=O)N[C@H](C(=O)N[C@@H](CCCNC(=N)N)C(=O)N[C@@H](C)C(N)=O)C(C)C [Compound 1c] (Ac-Val-Arg-Ala-NH2)
- improvement in binding affinity to WDR5 (times more potent) compared to ARA (Ac-ARA-NH2) [2]: 2

Structure (SMILES): CC(=O)N[C@@H](CS)C(=O)N[C@@H](CCCNC(=N)N)C(=O)N[C@@H](C)C(N)=O [Compound 1d] (Ac-Cys-Arg-Ala-NH2)
- decrease in binding affinity to WDR5 (times) compared to ARA (Ac-ARA-NH2) [2]: 3

Structure (SMILES): CC(=O)N[C@@H](Cc1c[nH]cn1)C(=O)N[C@@H](CCCNC(=N)N)C(=O)N[C@@H](C)C(N)=O [Compound 1g] (Ac-His-Arg-Ala-NH2)
- decrease in binding affinity to WDR5 (times) compared to ARA (Ac-ARA-NH2) [2]: 3–6

Structure (SMILES): CC(=O)N[C@@H](Cc1ccccc1)C(=O)N[C@@H](CCCNC(=N)N)C(=O)N[C@@H](C)C(N)=O [Compound 1h] (Ac-Phe-Arg-Ala-NH2)
- inhibition of MLL1 HMT activity, result in words [1]: fail to inhibit the MLL1 HMT activity
- decrease in binding affinity to WDR5 (times) compared to ARA (Ac-ARA-NH2) [2]: 3–6

Structure (SMILES): CC(=O)N[C@@H](CO)C(=O)N[C@@H](CCCNC(=N)N)C(=O)N[C@@H](C)C(N)=O [Compound 1i] (Ac-Ser-Arg-Ala-NH2)
- decrease in binding affinity to WDR5 (times) compared to ARA (Ac-ARA-NH2) [2]: 5
- weakening of binding to WDR5 (times) compared to Val and Abu at Ala1 [2]: approximately 10

Structure (SMILES): CC(=O)N[C@H](C(=O)N[C@@H](CCCNC(=N)N)C(=O)N[C@@H](C)C(N)=O)[C@@H](C)O [Compound 1j] (Ac-Thr-Arg-Ala-NH2)
- decrease in binding affinity to WDR5 (times) compared to ARA (Ac-ARA-NH2) [2]: 5
- weakening of binding to WDR5 (times) compared to Val and Abu at Ala1 [2]: approximately 10

Structure (SMILES): CCCC[C@H](NC(=O)[C@H](C)NC(C)=O)C(=O)N[C@@H](C)C(N)=O [Compound 2a]
- IC50 [2]: > 300 µM
- Ki [2]: > 65 µM
- binding to WDR5, result in words ([2]; FP-based competitive binding): complete loss of binding

Structure (SMILES): CC(=O)N[C@@H](C)C(=O)N[C@@H](CCCN)C(=O)N[C@@H](C)C(N)=O [Compound 2b]
- IC50 [2]: > 300 µM
- Ki [2]: > 65 µM
- binding to WDR5, result in words ([2]; FP-based competitive binding): complete loss of binding

Structure (SMILES): CC(=O)N[C@@H](C)C(=O)N[C@@H](CCCCN)C(=O)N[C@@H](C)C(N)=O [Compound 2c] (Ac-Ala-Lys-Ala-NH2)
- IC50 [2]: > 300 µM
- Ki [2]: > 65 µM
- binding to WDR5, result in words ([2]; FP-based competitive binding): inactive

Structure (SMILES): CC(=O)N[C@@H](C)C(=O)N[C@@H](CCCNC(N)=O)C(=O)N[C@@H](C)C(N)=O [Compound 2d]
- inhibition of MLL1 HMT activity, result in words [1]: fail to inhibit the MLL1 HMT activity
- binding to WDR5, result in words ([2]; FP-based competitive binding): fails to bind to WDR5

Structure (SMILES): CC(=O)N[C@@H](C)C(=O)N[C@@H](CCCNC(=N)N)C(=O)NCC(N)=O [Compound 3a] (Ac-Ala-Arg-Gly-NH2)
- decrease in binding affinity to WDR5 (times) compared to ARA (Ac-ARA-NH2) [2]: > 10

Structure (SMILES): CC[C@H](NC(=O)[C@H](CCCNC(=N)N)NC(=O)[C@H](C)NC(C)=O)C(N)=O [Compound 3b]
- improvement in binding affinity to WDR5 (times more potent) compared to ARA (Ac-ARA-NH2) [2]: 20

Structure (SMILES): CC(=O)N[C@@H](C)C(=O)N[C@@H](CCCNC(=N)N)C(=O)N[C@H](C(N)=O)C(C)C [Compound 3c] (Ac-Ala-Arg-Val-NH2)
- improvement in binding affinity to WDR5 (times more potent) compared to ARA (Ac-ARA-NH2) [2]: 5

Structure (SMILES): CC(=O)N[C@@H](C)C(=O)N[C@@H](CCCNC(=N)N)C(=O)N[C@@H](CO)C(N)=O [Compound 3h] (Ac-Ala-Arg-Ser-NH2)
- decrease in binding affinity to WDR5 (times) compared to ARA (Ac-ARA-NH2) [2]: 3

Structure (SMILES): CC(=O)N[C@@H](C)C(=O)N[C@@H](CCCNC(=N)N)C(=O)N[C@H](C(N)=O)[C@@H](C)O [Compound 3i] (Ac-Ala-Arg-Thr-NH2)
- reduction of binding affinity to WDR5 (fold) compared to 3b ([2]; relative to 3b): 3
- improvement in binding affinity to WDR5 (times more potent) compared to ARA (Ac-ARA-NH2) [2]: 5

Structure (SMILES): CC(=O)N[C@@H](C)C(=O)N[C@@H](CCCNC(=N)N)C(=O)N[C@@H](CCC(=O)O)C(N)=O [Compound 3j] (Ac-Ala-Arg-Glu-NH2)
- decrease in binding affinity to WDR5 (times) compared to ARA (Ac-ARA-NH2) [2]: > 100

Structure (SMILES): CCC(CC)(NC(C)=O)C(=O)N[C@@H](CCCNC(=N)N)C(=O)N[C@H](C(N)=O)C(C)C [Compound 4f]
- times more potent than 3c in binding to WDR5 ([2]; relative to 3c): 5

Structure (SMILES): CC(=O)N[C@H](C(=O)N[C@@H](CCCNC(=N)N)C(=O)N[C@H](C(N)=O)C(C)C)C1CCCC1 [Compound 4i]
- decrease in binding affinity to WDR5 (times less potent) compared to 3c ([2]; relative to 3c): 15

Structure (SMILES): CC(=O)N[C@H](C(=O)N[C@@H](CCCNC(=N)N)C(=O)N[C@H](C(N)=O)C(C)C)c1ccccc1 [Compound 4j]
- decrease in binding affinity to WDR5 (times less potent) compared to 3c ([2]; relative to 3c): 50

Structure (SMILES): CCC(CC)(NC(=O)C(C)C)C(=O)N[C@@H](CCCN=C(N)N)C(=O)NC1(C(=O)NC(c2ccc(F)cc2)c2ccc(F)cc2)CCCC1 [MM-102]
- decrease in Meis-1 expression [3]: 40%
- cells undergoing cell death [4]: < 10%
- effect on expression of GAPDH, in words [5]: did not affect the expression of GAPDH
- effect on cell growth, in words ([6]; K562 (BCR-ABL, no MLL1 fusion), up to 50 μM): no effect
- effect on cell growth, in words ([6]; K562, 75 μM): minimal effect
- cell growth inhibition, in words ([7]; KOPN8, 75 μM): completely inhibits cell growth
- IC50 ([7]; read-out: cell growth inhibition IC50, KOPN8 (MLL1-ENL)): 25 µM
- improvement in binding affinity to WDR5 (times more potent) compared to ARA (Ac-ARA-NH2) [2]: > 200
- cell growth inhibition, in words ([8]; MV4;11, 75 μM): completely inhibits cell growth
- IC50 ([8]; read-out: cell growth inhibition IC50, MV4;11 (MLL1-AF4)): 25 µM
- reduction in HoxA9 gene expression compared with Mock ([9]; 25 μM): Approximately 50%
- reduction in HoxA9 gene expression compared with Mock ([9]; 50 μM): ~70%
- cells undergoing cell death [10]: > 75%

Structure (SMILES): CCC(CC)(NC(=O)C(C)C)C(=O)N[C@@H](CCCNC(=N)N)C(=O)NC1(C(=O)NC(c2ccc(Cl)cc2)c2ccc(Cl)cc2)CCCC1 [MM-103]
- Ki ([2]; read-out: Ki ± SD, binding affinity to WDR5, FP-based competitive binding): < 0.001 µM
